Screening data from PubChem.
Rows were chosen to be rich in hits. Some 3.5% of all compounds tested hit in one or more screens of this group.
MrgX1 ag = agonists of human MrgX1 receptor; Q96LB2; hit rate 0.44% among 310,000; B-score at 10 µM; MrgX1-HEK293 cells, Fluo-4 calcium fluorescence, agonist mode; hits give high values;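 active = calcium response B-score plate-corrected fluorescence ratio at least 3 library SD, with starting fluorescence B-score inside 5 SD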
Target sequence (Q96LB2 whole entry, looked up): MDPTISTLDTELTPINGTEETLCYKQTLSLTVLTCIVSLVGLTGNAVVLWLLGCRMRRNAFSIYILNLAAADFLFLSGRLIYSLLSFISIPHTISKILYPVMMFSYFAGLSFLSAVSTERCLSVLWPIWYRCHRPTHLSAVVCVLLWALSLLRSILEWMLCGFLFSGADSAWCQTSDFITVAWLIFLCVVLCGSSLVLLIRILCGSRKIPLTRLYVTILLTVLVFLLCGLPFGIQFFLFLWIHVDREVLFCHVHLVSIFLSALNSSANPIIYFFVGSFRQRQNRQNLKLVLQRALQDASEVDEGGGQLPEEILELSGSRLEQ
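Material: MrgX1-expressing HEK293 cells; input: 15,000 cells per well; doses: test compound given as first of three sequential additions; schedule: overnight plating before 1 h dye loading; technique: Fluo-4 NW calcium-flux fluorescence, kinetic read; evaluation: baseline-normalised fluorescence change ratio, B-scored; control set: plate-wise positive and negative controls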
RGS4 block = human RGS4 inhibition; P49798; HEK293 M3R/RGS4 inducible, Fluo-4 calcium flux; hits give high values; triggered by carbachol at its EC20; B-score at 10 µM; hit rate 0.45% among 310,000; AID 463165;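 active = B-score, a plate-corrected calcium signal, over three deviations above library mean, with baseline fluorescence within five deviations of library mean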;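 also: RGS4 expression induced by doxycycline in cells with stable M3 receptor; B-score is computed from the integrated fluorescence ratio over baseline after carbachol; higher B-score means a larger calcium signal and so more RGS4 inhibition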
Target sequence (P49798 whole entry, looked up): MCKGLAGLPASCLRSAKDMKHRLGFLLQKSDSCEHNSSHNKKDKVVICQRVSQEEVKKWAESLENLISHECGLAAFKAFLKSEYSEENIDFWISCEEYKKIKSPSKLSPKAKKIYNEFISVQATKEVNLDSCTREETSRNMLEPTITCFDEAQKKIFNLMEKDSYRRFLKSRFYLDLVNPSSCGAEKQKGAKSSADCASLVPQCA
RGS4 pot = potentiators or activators of RGS4. hit rate 0.92% among 310,000. B-score at 10 µM. HEK293 M3R/inducible RGS4, carbachol calcium flux Fluo4; hits give low values. AID 463111;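 active = B-score of the integrated calcium signal more than 4 SD below the library mean, with starting fluorescence not abnormally high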;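 also: negative B-score means reduced calcium response which marks RGS4 activation or potentiation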
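Detection: kinetic calcium fluorescence imaging with Fluo4-AM dye, 2 µM / Material: HEK293 cells with stable M3R and inducible RGS4 / Schedule: recording 10 s baseline at 1 Hz, 100 s post-agonist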
MrgX1 antagonist = antagonists of human MrgX1 receptor | Q96LB2 | MRGX1-HEK293 calcium flux, Fluo-4, BAM8-22 antagonism; hits give low values | B-score at 10 µM | hit rate 1.3% among 310,000;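 active = calcium-response B-score plate-corrected more than 3 library SD below zero, starting fluorescence within 5 deviations, no agonist response on first addition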;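 also: peak minus trough fluorescence over baseline after final BAM8-22 challenge near maximal dose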
MrgX1 allo act = human MrgX1 positive allosteric modulation, primary screen. hit rate 0.63% among 310,000. Q96LB2. MrgX1-HEK293, Fluo-4 calcium flux, FDSS; hits give high values. B-score at 10 µM;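 active = plate-corrected calcium response at least 3 library SD above typical, normal starting fluorescence, not activating the receptor alone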;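 also: compound read alongside a low EC10 to EC30 dose of BAM8-22 agonist; peak minus trough fluorescence over baseline measured at the second addition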
Hits are given with their value; 0 = inactive; - = no result shown.

SMILES	MrgX1 ag	RGS4 block	RGS4 pot	MrgX1 antagonist	MrgX1 allo act
O=C(CSc1nc2ccccc2c(=O)n1-c1ccc(OC(F)F)cc1)NCc1cccs1	0	0	0	0	0
CC1(C)CC(=O)C(C(c2ccc(Br)cc2)C2C(=O)CC(C)(C)CC2=O)C(=O)C1	41	0	0	0	0
Cc1ccc(C)c(Oc2cc(F)nc(N)n2)c1	0	0	0	0	0
Cc1ccc(NC(=O)CN(C)C(=O)COC(=O)CNS(=O)(=O)c2ccc(Br)cc2Cl)cc1	59	0	0	0	0
CC(C)(C)c1cc(C(=O)NNC(=O)Nc2ccccc2)n(Cc2ccccc2)n1	0	0	0	-4.9	0
COc1ccc(N2CC(C(=O)N[C@@H](CC(C)C)C(=O)NC3CCCCC3)CC2=O)cc1 (stereo not given in full)	0	0	0	0	0
CC(C)c1ccc(C(=O)N/N=C/c2cccc(Cl)c2Cl)cc1	0	0	0	0	6.5
Cc1ccc(C(C)C)c(OCc2nn(CC(=O)c3ccc(OC(F)F)cc3)c3[n+]2CCCCC3)c1	0	0	0	-5.5	0
CCNc1ccc(Br)cc(C(=O)/C=C/c2ccc(Cl)cc2Cl)c1=O	0	0	0	-6.1	0
COc1ccccc1CN(C)C(=O)c1cc(-c2cccs2)nc2ccccc12	0	0	-8.6	0	0
Cc1ccc(NC(=O)c2nn(C34CC5CC(CC(C5)C3)C4)cc2[N+](=O)[O-])cc1	0	0	0	-5	0
CN1C(=O)/C(=C/c2ccccc2F)Sc2ccc(C(=O)N3CCCC3)cc21	0	0	0	0	0
Cc1ccc(-c2nc3cnccn3c2Nc2ccc3c(c2)OCO3)o1	0	0	0	0	0
O=C(C1CCC(Cn2c(=S)[nH]c3ccccc3c2=O)CC1)N1CCOCC1 (stereo not given)	0	0	0	0	0
O=c1/c(=C\c2ccc(O)cc2)sc2n1C(c1ccccc1)C(c1ccccc1)=NN=2 (stereo not given)	0	0	0	0	13
CCCOc1cccc(-c2cc(C(=O)N/N=C/c3ccccn3)c3ccccc3n2)c1	0	0	-9.1	0	0
CCOC(=O)CC(=O)CSc1nc(-c2cccnc2)cc(C)c1C#N	0	0	0	-4.9	0
CCOc1ccc(NC(=O)/C(C=Nc2ccccc2)=C(\C)O)cc1	0	0	0	0	0
CC(NC(=O)CCNC(=O)c1ccccc1Cl)C1CC2CCC1C2 (stereo not given)	0	0	0	0	0
CCc1ccccc1NC(=O)CNCC(=O)Nc1ccccc1CC	0	0	0	0	0
CCOc1cc(/C=C(\C#N)C(=O)Nc2cccc(C(=O)O)c2)ccc1OCc1ccccc1Cl	0	0	-8.6	0	0
Oc1cccc(C(Nc2nccs2)c2ccc3cccnc3c2O)c1 (stereo not given)	0	0	-7	0	0
COc1cc(C=O)c(-c2c(C=O)cc(OC)c3c2OCO3)c2c1OCO2	0	0	0	0	0
COc1cc([N+](=O)[O-])cc(/C=C2/SC(=S)N(Cc3ccccc3)C2=O)c1O	43	0	-7.6	0	0
CS(=O)(=O)n1nc(-c2ccc(Cl)cc2)nc1N	0	0	0	0	0
SMILES	MrgX1 ag	RGS4 block	RGS4 pot	MrgX1 antagonist	MrgX1 allo act
COc1ccnc(Oc2ccccc2)c1C(=O)N/C=N/OCc1ccccc1F	0	0	0	-5.6	0
CCOC(=O)C1CCN(C(=O)CCc2nnc3ccc(N4CCN(C)CC4)nn23)CC1	0	0	0	0	0
OCC1(Cc2ccccc2)CCCN(Cc2ccc(-c3ccco3)cc2)C1 (stereo not given)	0	0	0	0	0
CC1(C)Cc2c(sc(NC(=O)C(=O)NCCCN3CCOCC3)c2C#N)CO1	0	0	0	0	0
COc1ccc(CSC(=N)N)cc1[N+](=O)[O-]	39	0	0	0	0
COc1cccc(-c2nc(N)nc(SC)c2C#N)c1	0	0	0	0	0
CCCCN(C(=O)COC(=O)CSc1ccc([N+](=O)[O-])cc1)c1c(N)n(CCC)c(=O)[nH]c1=O	0	0	0	0	0
CN(C)[C@@H]1CCC[C@H]1OC(=O)C(c1ccccc1)c1ccccc1	0	0	0	0	0
NS(=O)(=O)c1ccc(CCNC(=O)c2ccc3nc4ccc(Cl)cc4c(=O)n3c2)cc1	0	0	0	0	0
COc1ccccc1CNC(=O)CN(c1cccc([N+](=O)[O-])c1)S(C)(=O)=O	0	0	0	0	11
CCOc1cc(CNc2ccc(S(N)(=O)=O)cc2)cc(Cl)c1OC	0	0	0	0	0
CCOc1ccc(S(=O)(=O)Nc2ccc(C(=O)NCC3(N4CCCCC4)CCCCC3)cc2)cc1	0	0	0	-9.8	0
Cc1cc(NCc2ccccc2)n2ncc(-c3ccccc3)c2n1	0	0	-8.73	0	0
CN(C)CCCNC(=O)/C(=C\c1ccc(-c2ccc(Br)cc2)o1)NC(=O)c1ccccc1	0	0	0	0	0
O=C(/C=C/c1cccs1)N1CCC2(CC1)Oc1ccc(F)cc1C(=O)C21CC(c2ccc(Cl)cc2)=NO1 (stereo not given)	0	0	0	-4.5	0
COc1cc(N(C(=O)Cc2cccs2)C(C(=O)NC2CCCCC2)c2ccc(C)cc2)ccc1-n1cnnn1 (stereo not given)	0	0	0	-6.3	0
CCOc1cc(-c2cc(-c3ccc(C)o3)nc(N)c2C#N)ccc1O	0	0	0	0	0
O=c1ncn(-c2cccc(Cl)c2)c2ccccc12	0	0	0	0	0
COc1nc(Oc2ccc(C(=O)O)cc2)nc(Oc2ccc(C(=O)O)cc2)n1	0	0	0	0	0
CN(c1cccc(NC(=O)Nc2cccc(Cl)c2)c1)S(C)(=O)=O	0	0	0	-5.2	0
Cc1ccccc1C(=O)Nc1cccc(NC(=S)NC(=O)c2cccs2)c1	0	0	0	0	0
CC(C)c1ccc(OCC(=O)NC(C)c2ccccc2)cc1 (stereo not given)	0	0	0	0	0
C=C(C)C(=O)N1CC2(CC(c3cccc(NC(=O)/C(C)=C\C)c3)=NO2)C[C@H]1C(N)=O (stereo not given in full)	0	0	0	-4.8	0
CCCCc1cc(=O)oc2cc(O)cc(O)c12	33	0	0	0	0
COc1ccc(-c2cc(C(=O)N3CCCCC3)c3ccccc3n2)cc1OC	0	0	0	0	0
SMILES	MrgX1 ag	RGS4 block	RGS4 pot	MrgX1 antagonist	MrgX1 allo act
COc1ccc(N(CC(=O)NCCSCc2ccccc2C)S(=O)(=O)c2ccccc2)cc1	0	0	-7.8	0	0
O=C(Nc1ccccc1-c1ccccc1)NC1CC2CCCC(C1)N2Cc1ccc(F)cc1 (stereo not given)	0	0	-10	0	0
Cc1ccc(NC(=O)N2CCCC2C(=O)NCc2ccc(Cl)cc2)cc1 (stereo not given)	0	0	0	0	0
N#Cc1cc2ccccc2nc1SCc1ccccn1	0	0	0	0	0
Clc1ccccc1C1=CC(c2ccco2)n2ncnc2N1 (stereo not given)	29	0	0	0	0
COC(=O)c1ccccc1NC(=O)CN1CCc2ccccc2C1	0	0	0	0	0
